Experimental data as given in ChEMBL document CHEMBL1143838, “Candida albicans and Candida dubliniensis respond differently to echinocandin antifungal agents in vitro” (2007).
Values after ≈ are worked out from the molar mass of the structure shown. Active and inactive are the calls of the source. The calls are words filed in the database; no cut-off is given here. *1 amine or outer side, *2 acyl side, *3 side chain or, on linkers, in order; H or OH if unused. Where a SMILES comes first, the peptide text is derived from it. Bridges are numbered along the chain shown (N, C = ends). [ ]: non-standard residue; d: D form. The star is where a group is joined. pTerphenylCO(4''-OnC5H11) = CCCCCOc1ccc(-c2ccc(-c3ccc(C(=O)*)cc3)cc2)cc1; Orn(4R-OH,5R-OH) = O=C([C@H](C[C@@H](O)[C@@H](O)N[*:3])N[*:1])[*:2]; hTyr(3S-OH,4S-OH) = N[C@H](C(=O)O)[C@H](O)[C@@H](O)c1ccc(O)cc1; Pro(3S-OH,4S-Me) = C[C@H]1CN[C@H](C(=O)O)[C@H]1O; Hyp = O=C(O)[C@@H]1C[C@@H](O)CN1

Experiments:
[1] = test system: Candida albicans; experiment: Antifungal activity against Candida albicans T32 after 24 hrs by EUCAST test; type: functional
In short: (§1)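 EUCAST broth microdilution with aqueous doubling dilutions of drug. Inoculum grown overnight at 30°C in NGY, then added to MOPS-buffered RPMI 1640 with 2% glucose at an initial 10^5 yeasts/ml. Incubated 35°C for 24 h. MICs taken from triplicate spectrophotometric dose-response data as 50% and 80% growth-reduction endpoints.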

[2] = test system: Candida albicans; experiment: Antifungal activity against Candida albicans NR2 after 24 hrs by CLSI M27-A test; type: functional
In short: (§2)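 CLSI M27-A broth microdilution with aqueous doubling dilutions of drug. Inoculum grown overnight at 30°C in NGY medium, then added to MOPS-buffered RPMI 1640 at an initial 10^3 yeasts/ml. Incubated 35°C for 24 h. MIC read visually as the lowest concentration giving a marked decrease in visible growth; paradoxical or trailing growth noted.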

[3] = test system: Candida albicans; experiment: Antifungal activity against Candida albicans NR2 after 24 hrs by EUCAST test; type: functional; in short: as §1
[4] = test system: Candida albicans; experiment: Antifungal activity against Candida albicans SCS140136P after 24 hrs by CLSI M27-A test; type: functional; in short: as §2
[5] = test system: Candida albicans; experiment: Antifungal activity against Candida albicans SCS140136P after 24 hrs by EUCAST test; type: functional; in short: as §1
[6] = test system: Candida albicans; experiment: Antifungal activity against Candida albicans SCS67023C after 24 hrs by CLSI M27-A test; type: functional; in short: as §2
[7] = test system: Candida albicans; experiment: Antifungal activity against Candida albicans SCS67023C after 24 hrs by EUCAST test; type: functional; in short: as §1
[8] = test system: Candida albicans; experiment: Antifungal activity against Candida albicans SCS68858 after 24 hrs by EUCAST test; type: functional; in short: as §1
[9] = test system: Candida albicans; experiment: Antifungal activity against Candida albicans AM2003/0083 after 24 hrs by EUCAST test; type: functional; in short: as §1
[10] = test system: Candida albicans; experiment: Antifungal activity against Candida albicans B06-341 after 24 hrs by EUCAST test; type: functional; in short: as §1
[11] = test system: Candida albicans; experiment: Antifungal activity against Candida albicans HK04M102095 after 24 hrs by EUCAST test; type: functional; in short: as §1
[12] = test system: Candida albicans; experiment: Antifungal activity against Candida albicans JIMS101103 after 24 hrs by CLSI M27-A test; type: functional, organism-based; in short: as §2
[13] = test system: Candida albicans; experiment: Antifungal activity against Candida albicans NR3 after 24 hrs by EUCAST test; type: functional; in short: as §1
[14] = test system: Candida albicans; experiment: Antifungal activity against Candida albicans NR4 after 24 hrs by CLSI M27-A test; type: functional; in short: as §2
[15] = test system: Candida albicans; experiment: Antifungal activity against Candida albicans NR4 after 24 hrs by EUCAST test; type: functional; in short: as §1
[16] = test system: Candida albicans; experiment: Antifungal activity against Candida albicans CAI4RI after 24 hrs by CLSI M27-A test; type: functional; in short: as §2
[17] = test system: Candida albicans; experiment: Antifungal activity against Candida albicans CAI4RI after 24 hrs by EUCAST test; type: functional; in short: as §1
[18] = test system: Candida albicans; experiment: Antifungal activity against Candida albicans T25 after 24 hrs by CLSI M27-A test; type: functional; in short: as §2
[19] = test system: Candida albicans; experiment: Antifungal activity against Candida albicans T25 after 24 hrs by EUCAST test; type: functional; in short: as §1
[20] = test system: Candida dubliniensis; experiment: Antifungal activity against Candida dubliniensis 75/043 after 24 hrs by EUCAST test; type: functional; in short: as §1
[21] = test system: Candida dubliniensis; experiment: Antifungal activity against Candida dubliniensis 75/043 after 24 hrs by CLSI M27-A test; type: functional; in short: as §2
[22] = test system: Candida dubliniensis; experiment: Antifungal activity against Candida dubliniensis 81/060 after 24 hrs by CLSI M27-A test; type: functional, organism-based; in short: as §2
[23] = test system: Candida dubliniensis; experiment: Antifungal activity against Candida dubliniensis 90/033 after 24 hrs by CLSI M27-A test; type: functional; in short: as §2
[24] = test system: Candida dubliniensis; experiment: Antifungal activity against Candida dubliniensis AMCC after 24 hrs by CLSI M27-A test; type: functional; in short: as §2
[25] = test system: Candida dubliniensis; experiment: Antifungal activity against Candida dubliniensis AMCC after 24 hrs by EUCAST test; type: functional; in short: as §1
[26] = test system: Candida dubliniensis; experiment: Antifungal activity against Candida dubliniensis Leic952 after 24 hrs by EUCAST test; type: functional
In short: (§3)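 Yeasts were grown overnight at 30°C in NGY, then inoculated at 10^5 yeasts/ml initial concentration into MOPS-buffered RPMI 1640 with 2% glucose containing aqueous doubling dilutions of drug. Plates were held at 35°C for 24 h. MICs came from triplicate spectrophotometric dose-response data at 50% and 80% growth-reduction endpoints. Trailing meant a >100-fold gap between these endpoints; paradoxical meant regrowth ≥5% above the curve minimum.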

[27] = test system: Candida dubliniensis; experiment: Antifungal activity against Candida dubliniensis SCS17154969-1 after 24 hrs by CLSI M27-A test; type: functional
In short: (§4)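 Broth microdilution with echinocandins as aqueous doubling dilutions. Yeasts were grown overnight at 30°C in NGY and seeded at 10^3 yeasts/ml initial concentration in MOPS-buffered RPMI 1640, then incubated at 35°C for 24 h. The MIC was read visually as the lowest concentration giving a marked decrease in visible growth; paradoxical or trailing growth was noted.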

[28] = test system: Candida dubliniensis; experiment: Antifungal activity against Candida dubliniensis SCS17154969-1 after 24 hrs by EUCAST test; type: functional; in short: as §3
[29] = test system: Candida dubliniensis; experiment: Antifungal activity against Candida dubliniensis SCS17154969-2 after 24 hrs by EUCAST test; type: functional; in short: as §3
[30] = test system: Candida dubliniensis; experiment: Antifungal activity against Candida dubliniensis SCS65875C after 24 hrs by CLSI M27-A test; type: functional; in short: as §4
[31] = test system: Candida dubliniensis; experiment: Antifungal activity against Candida dubliniensis ANSA 23a after 24 hrs by CLSI M27-A test; type: functional, organism-based; in short: as §4
[32] = test system: Candida dubliniensis; experiment: Antifungal activity against Candida dubliniensis ANSA 23a after 24 hrs by EUCAST test; type: functional; in short: as §3
[33] = test system: Candida dubliniensis; experiment: Antifungal activity against Candida dubliniensis FS after 24 hrs by CLSI M27-A test; type: functional; in short: as §4
[34] = test system: Candida dubliniensis; experiment: Antifungal activity against Candida dubliniensis FS after 24 hrs by EUCAST test; type: functional; in short: as §3
[35] = test system: Candida dubliniensis; experiment: Antifungal activity against Candida dubliniensis IK after 24 hrs by CLSI M27-A test; type: functional; in short: as §4
[36] = test system: Candida dubliniensis; experiment: Antifungal activity against Candida dubliniensis J931021 after 24 hrs by CLSI M27-A test; type: functional; in short: as §4
[37] = test system: Candida dubliniensis; experiment: Antifungal activity against Candida dubliniensis J931021 after 24 hrs by EUCAST test; type: functional; in short: as §3
[38] = test system: Candida dubliniensis; experiment: Antifungal activity against Candida dubliniensis KR after 24 hrs by CLSI M27-A test; type: functional; in short: as §4
[39] = test system: Candida dubliniensis; experiment: Antifungal activity against Candida dubliniensis SCSBB417709 after 24 hrs by CLSI M27-A test; type: functional; in short: as §4
[40] = test system: Candida dubliniensis; experiment: Antifungal activity against Candida dubliniensis ST after 24 hrs by CLSI M27-A test; type: functional; in short: as §4

Question: With `CCCCCOc1ccc(-c2ccc(-c3ccc(C(=O)N[C@H]4C[C@@H](O)[C@@H](O)NC(=O)[C@@H]5[C@@H](O)[C@@H](C)CN5C(=O)[C@H]([C@@H](C)O)NC(=O)[C@H]([C@H](O)[C@@H](O)c5ccc(O)cc5)NC(=O)[C@@H]5C[C@@H](O)CN5C(=O)[C@H]([C@@H](C)O)NC4=O)cc3)cc2)cc1` [ANIDULAFUNGIN] ({pTerphenylCO(4''-OnC5H11)}-[Orn(4R-OH,5R-OH)]T[Hyp][hTyr(3S-OH,4S-OH)]T[Pro(3S-OH,4S-Me)]; lactam 1-C) as the compound, how does the MIC50 [1] read?
Answer: Its MIC50 is at most 0.032 µg/mL.

Question: What about the MIC50 [2] of the same compound?
Answer: The MIC50 was 0.5 µg/mL (≈ 0.438 µM).

Question: And the MIC50 [3]?
Answer: The MIC50 was 0.25 µg/mL (≈ 0.219 µM).

Question: What about the MIC50 [4] of the same compound?
Answer: Its MIC50 is at most 0.032 µg/mL.

Question: And the MIC50 [5]?
Answer: The MIC50 was at most 0.032 µg/mL.

Question: And the MIC50 [6]?
Answer: The MIC50 was at most 0.032 µg/mL.

Question: And the MIC50 [7]?
Answer: The MIC50 was at most 0.032 µg/mL.

Question: And the MIC50 [8]?
Answer: Its MIC50 is at most 0.032 µg/mL.

Question: What about the MIC50 [9] of the same compound?
Answer: Its MIC50 is at most 0.032 µg/mL.

Question: And the MIC50 [10]?
Answer: Its MIC50 is 0.13 µg/mL (≈ 0.114 µM).

Question: What about the MIC50 [11] of the same compound?
Answer: The MIC50 was at most 0.032 µg/mL.

Question: What about the Activity [12] of the same compound?
Answer: Its Activity is “Active”.

Question: And the MIC50 [13]?
Answer: The MIC50 was 1 µg/mL (≈ 0.877 µM).

Question: And the MIC50 [14]?
Answer: Its MIC50 is 0.25 µg/mL (≈ 0.219 µM).

Question: And the MIC50 [15]?
Answer: Its MIC50 is 0.13 µg/mL (≈ 0.114 µM).

Question: What about the MIC50 [16] of the same compound?
Answer: Its MIC50 is 0.5 µg/mL (≈ 0.438 µM).

Question: What about the MIC50 [17] of the same compound?
Answer: The MIC50 was 0.25 µg/mL (≈ 0.219 µM).

Question: And the MIC50 [18]?
Answer: Its MIC50 is 1 µg/mL (≈ 0.877 µM).

Question: What about the MIC50 [19] of the same compound?
Answer: Its MIC50 is 0.5 µg/mL (≈ 0.438 µM).

Question: What about the MIC50 [20] of the same compound?
Answer: Its MIC50 is at most 0.032 µg/mL.

Question: What about the MIC50 [21] of the same compound?
Answer: Its MIC50 is at most 0.032 µg/mL.

Question: What about the Activity [22] of the same compound?
Answer: The Activity was “Active”.

Question: What about the MIC50 [23] of the same compound?
Answer: The MIC50 was at most 0.032 µg/mL.

Question: And the MIC50 [24]?
Answer: The MIC50 was at most 0.032 µg/mL.

Question: What about the MIC50 [25] of the same compound?
Answer: The MIC50 was at most 0.032 µg/mL.

Question: And the MIC50 [26]?
Answer: The MIC50 was 8 µg/mL (≈ 7.02 µM).

Question: And the MIC50 [27]?
Answer: Its MIC50 is at most 0.032 µg/mL.

Question: And the MIC50 [28]?
Answer: Its MIC50 is at most 0.032 µg/mL.

Question: What about the MIC50 [29] of the same compound?
Answer: The MIC50 was 0.063 µg/mL (≈ 0.0553 µM).

Question: What about the MIC50 [30] of the same compound?
Answer: Its MIC50 is at most 0.032 µg/mL.

Question: What about the Activity [31] of the same compound?
Answer: The Activity was “Active”.

Question: And the MIC50 [32]?
Answer: Its MIC50 is at most 0.032 µg/mL.

Question: And the MIC50 [33]?
Answer: The MIC50 was at most 0.032 µg/mL.

Question: And the MIC50 [34]?
Answer: The MIC50 was 4 µg/mL (≈ 3.51 µM).

Question: And the MIC50 [35]?
Answer: Its MIC50 is at most 0.032 µg/mL.

Question: What about the MIC50 [36] of the same compound?
Answer: Its MIC50 is at most 0.032 µg/mL.

Question: And the MIC50 [37]?
Answer: The MIC50 was 16 µg/mL (≈ 14 µM).

Question: And the MIC50 [38]?
Answer: The MIC50 was at most 0.032 µg/mL.

Question: What about the MIC50 [39] of the same compound?
Answer: Its MIC50 is at most 0.032 µg/mL.

Question: And the MIC50 [40]?
Answer: The MIC50 was at most 0.032 µg/mL.
